Measurements of several laboratories.
Each line is one published result; the experiments were not run side by side.
Target: Dual specificity protein kinase CLK1 (CLK1, Homo sapiens, UniProt P49759)

Compound | assay | conditions | measurement | value
COc1cc(-c2cc(-c3ccc(N4CCNCC4)cc3)cnc2C)cc(OC)c1OC | enzyme activity, inhibitor | 0.1 µM | inhibition | 1%
CCc1ccccc1C(=O)Nc1n[nH]c2c(C)c(F)c(C3C(C#N)=C(C)N(C)C(C)=C3C#N)cc12 | cell-free assay, competition with immobilised ligand | 1 µM | remaining binding | 84%
Cn1cncc1C1=CN(c2ncnc3[nH]cnc23)CCS1 | enzyme activity, inhibitor, radiometric | 2 µM | inhibition | 97.3%
C[S+]([O-])c1ccc(-c2nc(-c3ccncc3)c(-c3ccc(F)cc3)[nH]2)cc1 (stereo not shown) | cell-free assay | 0.5 µM | remaining signal | 101%
CNCc1ccccc1-c1csc([C@@H](C)Nc2nc(C)nc3cc(OC)c(OC)cc23)c1 | cell-free assay, competition with immobilised ligand | 1 µM | remaining binding | 98%
O=C1NC(=O)c2cc(Nc3ccc(F)cc3)c(Nc3ccc(F)cc3)cc21 | cell-free assay | 0.5 µM | remaining signal | 102%
O=C(N1CCS(=O)(=O)CC1)N1C[C@H](c2ccc(OC(F)(F)F)cc2)C[C@H](c2nc(C3CC3)no2)C1 | cell-free assay, competition with immobilised ligand | 1 µM | remaining binding | 98%
O=C(Nc1cnn(-c2csc(C(=O)NC3COC3)c2)c1)Nc1c(F)cccc1Cl | enzyme activity, inhibitor | 5 µM | remaining activity | 74.9%
COc1cc2nccc(Oc3ccc(NC(=O)Nc4ccc(F)cc4F)c(F)c3)c2cc1OC | thermal stability, DSF | 10 µM | ΔTm | 5 to 10 °C
O=C1Nc2ccc(Cl)cc2C1=Cc1cc(Cl)c(O)c(Cl)c1 | cell-free assay | 0.5 µM | remaining signal | 85%
COc1cc2ncnc(Nc3ccc(Oc4ccccc4)c(C)c3C)c2cc1OC | enzyme activity, inhibitor | 1 µM | inhibition | 3%
CC/C(=N\NC(=O)NCc1cccc(O)c1)c1ccc(O)c(C)c1O | enzyme activity, inhibitor | 0.1 µM | inhibition | 0.7%
CC(C)(C)c1nc2c(s1)c1nc(N)ncc1c1ccc(NS(=O)(=O)c3c(F)cccc3F)c(F)c12 | enzyme activity, inhibitor, radiometric | 1 µM | remaining activity | 91%
Cc1cnc(NC2CCOCC2)nc1-n1cnc(C(=O)NC(CN)c2cc(F)cc(Cl)c2)c1 (stereo not shown) | enzyme activity, inhibitor, radiometric | 1 µM | remaining activity | 62%
O=C(NCc1ncc(C(F)(F)F)cc1Cl)c1ccc2c(c1)C1(CCS(=O)(=O)CC1)[C@H](C1CC1)N2S(=O)(=O)c1ccc(F)cc1 | cell-free assay, competition with immobilised ligand | 1 µM | remaining binding | 100%
CN1CC(Oc2cnc(C#N)cc2-c2ccn3nc(NC(=O)C4CC4)cc3c2)C1 | enzyme activity, inhibitor | 1 µM | inhibition | -3%
O=C(Nc1cnn(-c2csc(C(=O)NC3COC3)c2)c1)Nc1ccccc1Cl | enzyme activity, inhibitor | 5 µM | remaining activity | 81%
CC(C)(O)[C@H]1CC[C@H](Nc2ccc3ncc(-c4cccc(C(F)(F)F)c4)n3n2)CC1 | enzyme activity, inhibitor | 1 µM | remaining activity | 8.45%
O=C(O)[C@H]1[C@H](Cn2nnc3ccccc3c2=O)CC[C@@H]1C(=O)c1ccc(OCCC2CCOCC2)cc1 | cell-free assay, competition with immobilised ligand | 1 µM | remaining binding | 98%
Cc1cc(NC(=O)c2cccc3cc(-c4cccc5[nH]nc(N)c45)ccc23)ccc1F | enzyme activity, inhibitor | 0.1 µM | activity vs control | 97%
O=C(NC[C@@H]1[C@H]2CN(C(=O)OCc3cc(C(F)(F)F)cc(C(F)(F)F)c3)C[C@@H]12)c1ccc2[nH]nnc2c1 | cell-free assay, competition with immobilised ligand | 1 µM | remaining binding | 87%
Oc1cccc(-c2nc(N3CCOCC3)c3oc4ncccc4c3n2)c1 | cell-free assay | 0.5 µM | remaining signal | 85.2%
